Measured values reported in ChEMBL document CHEMBL4665761, “Optimizing the Benefit/Risk of Acetyl-CoA Carboxylase Inhibitors through Liver Targeting” (J Med Chem, 2020).
In brackets after ≈: the same amount, converted by molar mass.

Tests used:
[1] = Drug uptake in Wistar-Hannover rat assessed as plasma concentration at 30 mg/kg, po after 6 hrs by LC/MS-MS analysis; type: ADME, organism-based
Method in brief: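 Male Wistar-Hannover rats, n = 2 or 3, given an oral suspension in 0.5% methyl cellulose with 0.1% Tween 80; one compound was dosed as the HCl salt. Total plasma and liver concentrations were measured 6 h post-dose. Kp = liver/plasma total concentration. Kpu,u uses fu values from equilibrium dialysis.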

[2] = Tmax in Wistar-Hannover rat plasma at 4 mg/kg, po and measured up to 24 hrs by LC/MS-MS analysis; type: ADME, organism-based
Method in brief: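 Plasma concentration–time data, n = 2, averaged. Cmax and Tmax read directly from the data. AUC0–24 by the linear trapezoidal rule. F calculated as dose-normalized AUC PO/IV.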

Acetyl-CoA carboxylase 2 = Acetyl-CoA carboxylase 2 (Homo sapiens, UniProt O00763); assay: Uncompetitive inhibition of human ACC2 incubated for 15 mins in presence of ATP by Line weaver-Burk plot analysis
Acetyl-CoA carboxylase 2, sequence (O00763 whole entry): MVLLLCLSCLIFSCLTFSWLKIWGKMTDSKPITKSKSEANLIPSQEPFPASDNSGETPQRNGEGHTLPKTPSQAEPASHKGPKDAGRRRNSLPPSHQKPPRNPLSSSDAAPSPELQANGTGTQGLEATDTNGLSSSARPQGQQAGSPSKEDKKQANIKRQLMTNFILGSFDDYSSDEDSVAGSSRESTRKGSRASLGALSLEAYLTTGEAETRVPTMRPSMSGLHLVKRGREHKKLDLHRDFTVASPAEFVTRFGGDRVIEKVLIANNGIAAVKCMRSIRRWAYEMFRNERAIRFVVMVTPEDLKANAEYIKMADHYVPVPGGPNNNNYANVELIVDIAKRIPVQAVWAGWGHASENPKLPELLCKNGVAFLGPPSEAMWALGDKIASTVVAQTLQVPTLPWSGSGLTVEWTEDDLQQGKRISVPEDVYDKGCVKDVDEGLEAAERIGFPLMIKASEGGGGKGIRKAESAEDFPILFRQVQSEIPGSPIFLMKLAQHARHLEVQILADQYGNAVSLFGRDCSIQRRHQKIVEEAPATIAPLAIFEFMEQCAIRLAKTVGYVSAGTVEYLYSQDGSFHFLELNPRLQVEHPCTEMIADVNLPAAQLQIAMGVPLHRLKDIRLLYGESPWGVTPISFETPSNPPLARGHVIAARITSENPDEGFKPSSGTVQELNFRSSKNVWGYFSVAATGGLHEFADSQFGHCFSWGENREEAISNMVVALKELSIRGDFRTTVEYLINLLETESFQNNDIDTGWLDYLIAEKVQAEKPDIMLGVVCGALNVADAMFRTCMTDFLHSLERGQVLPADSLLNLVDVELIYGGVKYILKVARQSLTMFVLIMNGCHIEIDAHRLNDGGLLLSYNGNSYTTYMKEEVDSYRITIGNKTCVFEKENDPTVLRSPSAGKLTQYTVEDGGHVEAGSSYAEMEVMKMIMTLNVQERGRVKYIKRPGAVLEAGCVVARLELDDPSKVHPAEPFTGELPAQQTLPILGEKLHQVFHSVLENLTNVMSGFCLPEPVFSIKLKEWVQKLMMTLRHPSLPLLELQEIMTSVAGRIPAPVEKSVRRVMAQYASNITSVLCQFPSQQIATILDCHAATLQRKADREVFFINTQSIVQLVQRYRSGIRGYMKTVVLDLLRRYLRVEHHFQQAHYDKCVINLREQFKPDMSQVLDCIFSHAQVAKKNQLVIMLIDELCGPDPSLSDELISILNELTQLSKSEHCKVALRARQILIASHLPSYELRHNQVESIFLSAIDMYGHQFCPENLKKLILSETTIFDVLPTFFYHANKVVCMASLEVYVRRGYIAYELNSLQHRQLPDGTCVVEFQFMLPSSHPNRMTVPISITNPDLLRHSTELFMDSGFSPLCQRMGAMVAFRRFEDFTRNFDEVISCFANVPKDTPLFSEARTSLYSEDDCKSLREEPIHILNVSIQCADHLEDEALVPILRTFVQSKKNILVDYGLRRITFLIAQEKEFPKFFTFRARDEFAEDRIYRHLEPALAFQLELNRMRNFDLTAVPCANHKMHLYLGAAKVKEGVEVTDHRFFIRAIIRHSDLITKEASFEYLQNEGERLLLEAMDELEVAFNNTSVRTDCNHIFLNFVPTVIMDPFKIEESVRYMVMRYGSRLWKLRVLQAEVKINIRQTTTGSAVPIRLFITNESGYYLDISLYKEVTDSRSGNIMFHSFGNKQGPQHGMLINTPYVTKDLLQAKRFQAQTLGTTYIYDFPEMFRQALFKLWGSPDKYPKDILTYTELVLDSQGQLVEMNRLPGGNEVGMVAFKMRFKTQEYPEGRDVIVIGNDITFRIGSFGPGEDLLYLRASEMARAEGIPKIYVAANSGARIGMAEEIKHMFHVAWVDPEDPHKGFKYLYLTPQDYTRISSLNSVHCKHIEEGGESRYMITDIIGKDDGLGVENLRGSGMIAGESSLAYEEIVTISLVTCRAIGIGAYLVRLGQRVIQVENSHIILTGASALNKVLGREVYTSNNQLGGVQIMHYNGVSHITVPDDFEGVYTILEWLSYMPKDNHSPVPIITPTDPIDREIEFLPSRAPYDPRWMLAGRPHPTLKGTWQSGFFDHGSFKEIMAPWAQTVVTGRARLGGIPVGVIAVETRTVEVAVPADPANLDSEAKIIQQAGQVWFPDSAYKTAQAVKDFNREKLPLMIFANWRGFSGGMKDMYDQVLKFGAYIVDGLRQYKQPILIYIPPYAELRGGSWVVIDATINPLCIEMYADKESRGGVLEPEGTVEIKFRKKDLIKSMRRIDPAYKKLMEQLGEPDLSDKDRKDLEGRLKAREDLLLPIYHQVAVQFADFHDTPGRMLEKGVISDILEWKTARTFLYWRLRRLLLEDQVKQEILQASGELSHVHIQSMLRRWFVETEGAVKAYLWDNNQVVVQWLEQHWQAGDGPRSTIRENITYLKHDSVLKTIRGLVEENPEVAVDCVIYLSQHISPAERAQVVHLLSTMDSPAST
Method in brief: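 Radioenzymatic assay with purified ACC isozymes, measuring [14C]-bicarbonate incorporation into [14C]-malonyl-CoA. Mode of inhibition taken from substrate concentration-dependence experiments varying ATP or carbonate. IC50 dose-response run at saturating ATP.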

[3] = Apparent volume of distribution at steady state in cynomolgus monkey plasma at 1 mg/kg, iv and measured up to 72 hrs by LC/MS-MS analysis; type: ADME, organism-based, Macaca fascicularis; conditions: read-out: Vdss(app)
Method in brief: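 Cynomolgus monkeys dosed 1 mg/kg IV as the tris salt in 2% N-methylpyrrolidone/98% sulfobutylether-β-cyclodextrin (12.5%) in 50 mM TRIS, pH 8.0, or PO as the tris salt. Plasma was analysed by LC-MS/MS, n = 2. CL = IV dose/AUC; Vss = dose/(AUC × elimination rate constant); Cmax taken from observed data.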

[4] = Thermodynamic solubility of the compound at pH 1.2 after 24 hrs; type: physicochemical; conditions: buffer, read-out: Therm_solubility
[5] = Inhibition of DNL in Sprague-Dawley rat assessed as reduction in DNL level in bone marrow at 300 mg/kg, po pretreated with 1 hr followed by [14C]-acetate treatment and measured after 1 hr relative to control; type: functional; conditions: time 2 hrs
Method in brief: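 Sprague-Dawley rats given single oral doses of 0.03–300 mg/kg in 0.5% methyl cellulose vehicle, n = 16 per dose. Read-out is incorporation of 14C-acetate into lipids in liver, bone marrow and lung, measured at 2 h post-dose relative to vehicle. Data are mean ± SEM. EC50 is reported with a 95% confidence interval.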

[6] = Drug uptake in human hepatocytes assessed as ratio of active uptake intrinsic clearance to passive diffusion clearance at 1 uM up to 15 mins by LC-MS/MS analysis; type: ADME, cell-based, Hepatocyte; conditions: 0.25 h
[7] = Thermodynamic solubility of the compound at pH 6.5 after 24 hrs; type: physicochemical; conditions: buffer, read-out: Therm_solubility
Cytochrome P450 2C9 = Cytochrome P450 2C9 (Homo sapiens, UniProt P11712); assay: inhibition of CYP2C9 in human liver microsomes; type: ADME
Cytochrome P450 2C9, sequence (P11712 whole entry): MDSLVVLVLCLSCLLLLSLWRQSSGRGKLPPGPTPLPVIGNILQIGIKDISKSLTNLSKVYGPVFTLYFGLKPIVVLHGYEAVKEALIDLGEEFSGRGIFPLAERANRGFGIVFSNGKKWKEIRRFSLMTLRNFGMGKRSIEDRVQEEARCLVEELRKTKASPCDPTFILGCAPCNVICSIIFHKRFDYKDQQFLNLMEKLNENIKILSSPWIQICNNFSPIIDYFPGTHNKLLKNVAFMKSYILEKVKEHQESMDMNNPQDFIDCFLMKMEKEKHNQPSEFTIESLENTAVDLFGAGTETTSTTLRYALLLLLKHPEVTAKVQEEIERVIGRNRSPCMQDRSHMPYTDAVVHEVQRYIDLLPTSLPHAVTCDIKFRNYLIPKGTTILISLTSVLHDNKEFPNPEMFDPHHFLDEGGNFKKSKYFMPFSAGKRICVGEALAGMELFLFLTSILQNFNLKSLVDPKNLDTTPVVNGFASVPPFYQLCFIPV

Cytochrome P450 2D6 = Cytochrome P450 2D6 (Homo sapiens, UniProt P10635); assay: inhibition of CYP2D6 in human liver microsomes; type: ADME
Cytochrome P450 2D6, sequence (P10635 whole entry): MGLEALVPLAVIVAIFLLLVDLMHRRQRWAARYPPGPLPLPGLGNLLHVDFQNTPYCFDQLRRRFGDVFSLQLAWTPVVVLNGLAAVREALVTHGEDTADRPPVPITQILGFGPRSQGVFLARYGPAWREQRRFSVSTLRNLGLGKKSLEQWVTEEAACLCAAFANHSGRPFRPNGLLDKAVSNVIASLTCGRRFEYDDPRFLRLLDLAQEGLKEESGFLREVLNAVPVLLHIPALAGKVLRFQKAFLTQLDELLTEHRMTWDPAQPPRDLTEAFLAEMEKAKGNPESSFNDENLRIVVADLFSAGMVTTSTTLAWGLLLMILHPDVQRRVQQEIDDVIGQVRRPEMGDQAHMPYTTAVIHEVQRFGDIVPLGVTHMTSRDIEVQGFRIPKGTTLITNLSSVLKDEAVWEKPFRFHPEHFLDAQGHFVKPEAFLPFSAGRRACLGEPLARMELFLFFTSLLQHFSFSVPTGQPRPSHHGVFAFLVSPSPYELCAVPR

NTCP = NTCP (Homo sapiens, UniProt Q14973); assay: Substrate activity at human NTCP stably expressed in HEK293 cells assessed as ratio of total to passive cellular uptake at 1 uM incubated for 0.5 to 4 mins by LC/MS-MS analysis; type: cell-based; conditions: HEK293 cells stably expressing human NTCP, time 0.5-4 min
NTCP, sequence (Q14973 whole entry): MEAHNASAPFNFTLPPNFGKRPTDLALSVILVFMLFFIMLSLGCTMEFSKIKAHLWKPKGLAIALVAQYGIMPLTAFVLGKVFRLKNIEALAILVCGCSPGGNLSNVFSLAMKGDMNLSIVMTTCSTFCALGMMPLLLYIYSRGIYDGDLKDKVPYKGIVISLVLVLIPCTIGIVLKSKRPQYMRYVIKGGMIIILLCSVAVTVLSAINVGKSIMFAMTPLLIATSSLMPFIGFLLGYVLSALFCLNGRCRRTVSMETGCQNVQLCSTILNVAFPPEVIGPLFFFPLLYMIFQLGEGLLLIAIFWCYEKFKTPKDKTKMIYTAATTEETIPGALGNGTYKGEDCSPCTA
Method in brief: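 HEK293 cells stably transfected with the transporter, plus wild-type cells, grown to confluence in DMEM with 10% heat-inactivated FBS and 5 µg/mL blasticidin. Washed with HBSS/20 mM HEPES, pH 7.4, then incubated with compound at 37 °C for 0.5–4.0 min. Cells washed ice-cold, lysed in MeOH for LC-MS/MS, uptake normalized to BCA protein. Ratio = transfected/wild-type uptake, averaged over time points.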

OATP1B3 = molecular target: T1, OATP1B3 (Homo sapiens, UniProt Q9NPD5); assay: Substrate activity at human OATP1B3 stably expressed in HEK293 cells assessed as ratio of total to passive cellular uptake at 1 to 3 uM incubated for 0.5 to 4 mins by LC/MS-MS analysis; type: ADME, cell-based; conditions: HEK293 cells stably expressing human OATP1B3, dose 1-3 µM, time 0.5-4 min
T1 sequence (Q9NPD5 whole entry): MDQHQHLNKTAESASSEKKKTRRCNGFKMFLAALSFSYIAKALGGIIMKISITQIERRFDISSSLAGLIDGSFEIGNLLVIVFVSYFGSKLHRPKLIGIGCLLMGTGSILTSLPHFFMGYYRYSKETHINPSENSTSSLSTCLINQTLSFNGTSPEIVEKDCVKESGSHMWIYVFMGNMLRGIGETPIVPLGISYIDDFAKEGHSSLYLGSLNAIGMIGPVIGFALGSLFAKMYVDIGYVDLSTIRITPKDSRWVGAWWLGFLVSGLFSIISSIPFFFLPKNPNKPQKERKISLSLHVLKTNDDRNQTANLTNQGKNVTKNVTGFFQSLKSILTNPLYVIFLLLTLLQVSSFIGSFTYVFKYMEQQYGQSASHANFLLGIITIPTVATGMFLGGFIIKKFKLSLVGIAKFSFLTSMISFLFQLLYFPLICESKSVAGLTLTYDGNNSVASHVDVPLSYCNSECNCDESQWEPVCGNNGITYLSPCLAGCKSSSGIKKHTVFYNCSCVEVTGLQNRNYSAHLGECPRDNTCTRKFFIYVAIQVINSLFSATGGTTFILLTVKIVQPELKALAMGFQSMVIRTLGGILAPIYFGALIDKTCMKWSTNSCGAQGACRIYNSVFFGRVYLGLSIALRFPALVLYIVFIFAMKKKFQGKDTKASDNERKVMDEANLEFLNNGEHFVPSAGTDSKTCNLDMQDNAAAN
Method in brief: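 Stably transfected HEK293 cells and wild-type parental cells, cultured to confluency in DMEM with 10% heat-inactivated FBS and 5 µg/mL blasticidin. Uptake at 1–3 µM in HBSS/20 mM HEPES pH 7.4, 37 °C, 0.5–4.0 min. Cells washed in ice-cold buffer, lysed in MeOH, quantified by LC-MS/MS and normalized to protein. Ratio is transfected/parental uptake; >2 denotes substrate.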

[8] = molecular target: P-glycoprotein 1 (Homo sapiens); assay: Inhibition of human ABCB1 expressed in MDCK2-LE cells in presence of […]

Row | concentration at 6 h [1] [ng/mL] | Tmax [2] [min] | IC50 (Acetyl-CoA carboxylase 2) [µM] | Vd [3] [L/kg] | solubility thermodynamic at 24 h [4] [µM] | Ratio [6] | solubility thermodynamic at 24 h [7] [µM] | IC50 (Cytochrome P450 2C9) [µM] | IC50 (Cytochrome P450 2D6) [µM] | uptake ratio at 1 µM (NTCP) | uptake ratio at up to 3 µM (OATP1B3) | IC50 [8] [µM] | SMILES | inhibition in vivo at 300 mg/kg [5] [%]
1 | 41.7 | 45 |  |  |  |  |  |  |  |  |  |  | COc1cc(C(=O)N2CCC3(CC2)CC(=O)c2nn(C(C)(C)C)cc2O3)cc(-c2ccc(C(=O)O)cc2)n1 | 
2 |  |  | 0.00866 | 0.49 | 8 (≈ 4.02 µg/mL) | 8.7 | 36 (≈ 18.1 µg/mL) | > 50 | > 50 | 3.2 | 2.5 | 39 | COc1cc(C(=O)N2CCC3(CC2)CC(=O)c2c(cnn2C(C)C)C3)cc(-c2ccc(C(=O)O)cc2)n1 [CLESACOSTAT] | 33
